Measurements reported in ChEMBL document CHEMBL1141374 (J Med Chem, 2007).
pIC50: −log10 of the molar value.

Legend:
SF-268 = test: Growth inhibition in SF268 cells; format: functional; details: Homo sapiens
SF-539 = test: Growth inhibition in SF539 cells; format: functional; details: Homo sapiens
SN12C = test: Growth inhibition in SN12C cells; format: functional; details: Homo sapiens
UACC-257 = test: Growth inhibition in UACC257 cells; format: functional; details: Homo sapiens
HOP-92 = test: Growth inhibition in HOP92 cells; format: functional; details: Homo sapiens
T47D = test: Growth inhibition in T47D cells; format: functional; details: Homo sapiens
OVCAR-4 = test: Growth inhibition in OVCAR4 cells; format: functional; details: Homo sapiens
UO-31 = test: Growth inhibition in UO31 cells; format: functional; details: Homo sapiens
MDA-MB-435 = test: Growth inhibition in MDA-MB-435 cells; format: functional; details: Homo sapiens
EKVX = test: Growth inhibition in EKVX cells; format: functional; details: Homo sapiens
786-0 = test: Growth inhibition in 786-0 cells; format: functional; details: Homo sapiens
[1] = Cytotoxicity against KB-3-1 cell line; format: cell-based; details: Homo sapiens
How it was run: (§1)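 Log-phase cells were diluted to 20 000–30 000 cells/mL, seeded, and left to attach overnight. They were then exposed to compounds at 10^–5–10^–12 M for 72 h at 37 °C in 5% CO2. Viable cells were measured by MTT, with absorbance read at 595 nm. Each compound ran in triplicate in at least three independent assays. IC50 came from nonlinear regression, and average values were reported.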

[2] = Cytotoxicity against P-glycoprotein-overexpressing KB-V1 cell line; format: cell-based; details: Homo sapiens; how it was run: as §1
A549 = test: Growth inhibition in A549 cells; format: functional; details: Homo sapiens
HT-29 = test: Growth inhibition in HT29 cells; format: functional; details: Homo sapiens
SK-OV-3 = test: Growth inhibition in SKOV3 cells; format: functional; details: Homo sapiens
[3] = Growth inhibition in HS 578T cells; format: functional; details: Homo sapiens
DU-145 = test: Growth inhibition in DU145 cells; format: functional; details: Homo sapiens
SF-295 = test: Growth inhibition in SF295 cells; format: functional; details: Homo sapiens
K562 = test: Growth inhibition in K562 cells; format: functional; details: Homo sapiens
U-251 = test: Growth inhibition in U251cells; format: functional; details: Homo sapiens
OVCAR-3 = test: Growth inhibition in OVCAR-3 cells; format: functional; details: Homo sapiens
[4] = Growth inhibition in HCC116 cells; format: functional; details: Homo sapiens
SNB-19 = test: Growth inhibition in SNB19 cells; format: functional; details: Homo sapiens
NCI-H23 = test: Growth inhibition in NCI-H23 cells; format: functional; details: Homo sapiens
M14 = test: Growth inhibition in M14 cells; format: functional; details: Homo sapiens
NCI-H460 = test: Growth inhibition in NCI-H460 cells; format: functional; details: Homo sapiens
SK-MEL-28 = test: Growth inhibition in SK-MEL-28 cells; format: functional; details: Homo sapiens
SK-MEL-2 = test: Growth inhibition in SK-MEL-2 cells; format: functional; details: Homo sapiens
COLO 205 = test: Growth inhibition in COLO205 cells; format: functional; details: Homo sapiens
NCI-H226 = test: Growth inhibition in NCI-H226 cells; format: functional; details: Homo sapiens
CCRF-CEM = test: Growth inhibition in CCRF-CEM cells; format: functional; details: Homo sapiens
ZR-75-1 = test: Cytotoxicity against ZR-75-1 cell line; format: cell-based; details: Homo sapiens; how it was run: as §1
CAKI-1 = test: Growth inhibition in CAK1-1 cells; format: functional; details: Homo sapiens
LOX IMVI = test: Growth inhibition in LOX IMVI cells; format: functional; details: Homo sapiens
RXF 393 = test: Growth inhibition in RXF393 cells; format: functional; details: Homo sapiens
IGROV-1 = test: Growth inhibition in IGROV1 cells; format: functional; details: Homo sapiens
HOP-62 = test: Growth inhibition in HOP62 cells; format: functional; details: Homo sapiens
MCF7 = test: Growth inhibition in MCF7 cells; format: functional; details: Homo sapiens
NCI/ADR-RES = test: Growth inhibition in NCI/ADR-RES cells; format: functional; details: Homo sapiens
SK-MEL-5 = test: Growth inhibition in SK-MEL-5 cells; format: functional; details: Homo sapiens
SNB-75 = test: Growth inhibition in SNB75 cells; format: functional; details: Homo sapiens
NCI-H522 = test: Growth inhibition in NCI-H522 cells; format: functional; details: Homo sapiens
[5] = Growth inhibition in HCC15 cells; format: functional; details: Homo sapiens
KM12 = test: Growth inhibition in KM12 cells; format: functional; details: Homo sapiens
HCT-116 = test: Cytotoxicity against HCT116 cell line; format: cell-based; details: Homo sapiens; how it was run: as §1
Tubulin = test: Inhibition of tubulin polymerization; format: protein-complex assay, Homo sapiens
How it was run: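 Kit-based assay run per the manufacturer's instructions. Tubulin (>99% pure, 3 mg/mL) in G-PEM buffer, in a prewarmed plate with compound at 0.03–30 μM. OD340 nm read every 60 s at 37 °C for 1 h.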

OVCAR-5 = test: Growth inhibition in OVCAR5 cells; format: functional; details: Homo sapiens
PC-3 = test: Growth inhibition in PC3 cells; format: functional; details: Homo sapiens
UACC-62 = test: Growth inhibition in UACC62 cells; format: functional; details: Homo sapiens
OVCAR-8 = test: Growth inhibition in OVCAR8 cells; format: functional; details: Homo sapiens
[6] = Growth inhibition in MDA-MB-231/ATCC cells; format: functional; details: Homo sapiens
HL-60 = test: Growth inhibition in HL60 cells; format: functional; details: Homo sapiens
NCI-H322M = test: Growth inhibition in NCI-H322M cells; format: functional; details: Homo sapiens
TK-10 = test: Growth inhibition in TK10 cells; format: functional; details: Homo sapiens
HeLa = test: Cytotoxicity against HeLa cell line; format: cell-based; details: Homo sapiens; how it was run: as §1
SW-620 = test: Growth inhibition in SW620 cells; format: functional; details: Homo sapiens
ACHN = test: Growth inhibition in ACHN cells; format: functional; details: Homo sapiens
HCC 2998 = test: Growth inhibition in HCC2998 cells; format: functional; details: Homo sapiens
BT-549 = test: Growth inhibition in BT549 cells; format: functional; details: Homo sapiens
A498 = test: Growth inhibition in A498 cells; format: functional; details: Homo sapiens

## COc1cc(-c2nncn2-c2ccc3c(ccn3C)c2)cc(OC)c1OC
SF-268
  GI50: < 10 nM
SF-539
  GI50: < 10 nM
SN12C
  GI50: 63.1 nM
UACC-257
  GI50: 245 nM
HOP-92
  GI50: 83.2 nM
T47D
  GI50: 44.7 nM
OVCAR-4
  GI50: 1050 nM
UO-31
  GI50: 32.4 nM
MDA-MB-435
  GI50: < 10 nM
EKVX
  GI50: < 10 nM
786-0
  GI50: 32.4 nM
[1]
  pIC50: 8.00
[2]
  pIC50: 7.68
A549
  GI50: 37.1 nM
HT-29
  GI50: 22.9 nM
SK-OV-3
  GI50: 31.6 nM
[3]
  GI50: 16.2 nM
DU-145
  GI50: < 10 nM
SF-295
  GI50: < 10 nM
K562
  GI50: 14.8 nM
U-251
  GI50: 33.1 nM
OVCAR-3
  GI50: < 10 nM
[4]
  GI50: 30.9 nM
SNB-19
  GI50: 44.7 nM
NCI-H23
  GI50: 45.7 nM
M14
  GI50: 18.6 nM
NCI-H460
  GI50: 33.1 nM
SK-MEL-28
  GI50: < 10 nM
SK-MEL-2
  GI50: 166 nM
COLO 205
  GI50: 28.8 nM
NCI-H226
  GI50: 85100 nM
CCRF-CEM
  GI50: 32.4 nM
ZR-75-1
  pIC50: 7.62
CAKI-1
  GI50: < 10 nM
LOX IMVI
  GI50: 56.2 nM
RXF 393
  GI50: < 10 nM
IGROV-1
  GI50: 35.5 nM
HOP-62
  GI50: 18.6 nM
MCF7
  GI50: 43.6 nM
NCI/ADR-RES
  GI50: 20.9 nM
SK-MEL-5
  GI50: 14.1 nM
SNB-75
  GI50: 12.9 nM
NCI-H522
  GI50: < 10 nM
[5]
  GI50: 35.5 nM
KM12
  GI50: < 10 nM
HCT-116
  pIC50: 8.13
Tubulin
  pIC50: 5.52
OVCAR-5
  GI50: 47.9 nM
PC-3
  GI50: 19.5 nM
UACC-62
  GI50: < 10 nM
OVCAR-8
  GI50: 42.7 nM
[6]
  GI50: 30.9 nM
HL-60
  GI50: 41.7 nM
NCI-H322M
  GI50: < 10 nM
TK-10
  GI50: < 10 nM
HeLa
  pIC50: 8.06
SW-620
  GI50: 33.9 nM
ACHN
  GI50: 34.7 nM
HCC 2998
  GI50: 24 nM
BT-549
  GI50: 37.1 nM
A498
  GI50: 15.8 nM
